Experimental data from ChEMBL document CHEMBL4396885, “Thioether-based 2-aminobenzamide derivatives: Novel HDAC inhibitors with potent in vitro and in vivo antitumor activity” (Eur J Med Chem, 2019).

What was measured:
[1] = tested on: A549; assay: Induction of apoptosis in human A549 cells assessed as viable cells at 2 uM after 48 hrs by Annexin V-FITC/propidium iodide staining based flow cytometry (reference value: 98%); assay type: functional; settings: A549, 48 h, read-out: Activity
Summary of the method: (§1)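 A549 seeded 4×10⁶ cells/well, dosed after 12 h with compound at various concentrations, harvested after 48 h. Resuspended in annexin-binding buffer, stained with Annexin V-FITC and propidium iodide for 15 min in the dark, analysed by flow cytometry; means of three separate experiments.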

[2] = biological target: Histone deacetylase 3/NCoR1 (Homo sapiens, UniProt O15379); assay: Inhibition of recombinant human HDAC3/NCOR1 assessed as decrease in deacetylation of FLUOR DE LYS SIRT1 substrate preincubated for 10 mins followed by substrate addition and measured after 30 mins by fluorescence based assay; assay type: protein-complex assay
[3] = Toxicity against nude Balb/c mouse xenografted with human A549 cells assessed as no change in body weight at 25 mg/kg, ip administered twice per day for 21 days and measured every 3 days during compound dosing; assay type: organism-based; settings: in vivo
Summary of the method: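 Female BALB/c nude mice, 5–6 weeks, implanted s.c. in right axilla with 3×10⁶ A549 cells; randomized at ~95 mm³ tumor volume, 4 per group. Dosed ip 25 mg/kg twice daily for 21 days; vehicle controls got DMA & 5% Solutol HS-15 (5:95). Tumor size (V=length×width²/2) and body weight measured every 3 days; TGI from volume change relative to control.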

[4] = tested on: A549; assay: Induction of apoptosis in human A549 cells assessed as necrotic cells at 1 uM after 48 hrs by Annexin V-FITC/propidium iodide staining based flow cytometry (reference value: 0.135%); assay type: functional; summary of the method: as §1
[5] = tested on: HCT-116; assay: Antiproliferative activity against human HCT116 cells assessed as growth inhibition at 8 uM after 72 hrs by CCK-8 assay relative to control; assay type: functional; settings: HCT-116, 72 h, read-out: GI
[6] = biological target: Histone deacetylase 2 (Homo sapiens, UniProt Q92769); assay: Inhibition of recombinant human HDAC2 assessed as decrease in deacetylation of FLUOR DE LYS Green substrate preincubated for 10 mins followed by substrate addition and measured after 30 mins by fluorescence based assay
[7] = biological target: T1, Protein deacetylase HDAC6 (Homo sapiens, UniProt Q9UBN7); assay: Inhibition of recombinant human His tagged HDAC6 expressed in baculovirus infected insect cells assessed as decrease in deacetylation of FLUOR DE LYS SIRT1 substrate by measuring decrease in fluorescence preincubated for 10 mins followed by substrate addition and measured after 30 mins by fluorescence based assay
T1 sequence (Q9UBN7 whole entry): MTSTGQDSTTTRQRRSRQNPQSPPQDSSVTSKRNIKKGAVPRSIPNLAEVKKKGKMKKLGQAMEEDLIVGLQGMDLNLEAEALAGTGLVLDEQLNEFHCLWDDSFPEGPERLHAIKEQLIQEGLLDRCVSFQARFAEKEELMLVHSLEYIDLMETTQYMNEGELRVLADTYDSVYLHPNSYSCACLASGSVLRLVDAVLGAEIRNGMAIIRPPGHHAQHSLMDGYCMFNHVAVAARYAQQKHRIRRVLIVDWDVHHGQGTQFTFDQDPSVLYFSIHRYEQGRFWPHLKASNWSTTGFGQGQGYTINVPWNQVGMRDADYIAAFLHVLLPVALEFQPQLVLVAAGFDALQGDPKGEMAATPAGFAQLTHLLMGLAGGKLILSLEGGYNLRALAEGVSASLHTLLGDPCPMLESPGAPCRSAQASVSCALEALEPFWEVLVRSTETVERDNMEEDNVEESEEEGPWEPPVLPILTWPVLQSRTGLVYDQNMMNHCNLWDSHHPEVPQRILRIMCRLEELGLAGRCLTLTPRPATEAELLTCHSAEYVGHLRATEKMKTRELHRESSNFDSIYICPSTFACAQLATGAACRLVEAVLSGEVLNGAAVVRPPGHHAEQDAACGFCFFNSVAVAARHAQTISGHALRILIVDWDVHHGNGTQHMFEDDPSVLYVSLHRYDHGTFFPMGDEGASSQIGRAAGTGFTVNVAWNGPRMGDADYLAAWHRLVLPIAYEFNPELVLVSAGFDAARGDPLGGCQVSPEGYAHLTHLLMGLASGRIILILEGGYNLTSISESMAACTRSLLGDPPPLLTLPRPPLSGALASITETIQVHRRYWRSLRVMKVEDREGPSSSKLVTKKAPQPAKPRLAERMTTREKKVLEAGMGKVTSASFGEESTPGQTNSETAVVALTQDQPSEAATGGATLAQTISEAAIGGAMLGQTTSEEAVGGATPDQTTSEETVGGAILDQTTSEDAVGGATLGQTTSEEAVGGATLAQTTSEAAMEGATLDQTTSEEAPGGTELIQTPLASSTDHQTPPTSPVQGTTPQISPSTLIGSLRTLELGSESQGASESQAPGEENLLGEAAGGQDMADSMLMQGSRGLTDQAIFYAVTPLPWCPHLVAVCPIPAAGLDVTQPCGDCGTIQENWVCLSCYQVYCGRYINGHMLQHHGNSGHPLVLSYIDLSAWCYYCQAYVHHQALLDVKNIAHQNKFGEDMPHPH

[8] = tested on: A549; assay: Induction of apoptosis in human A549 cells assessed as late apoptotic cells at 1 uM after 48 hrs by Annexin V-FITC/propidium iodide staining based flow cytometry (reference value: 0.637%); assay type: functional; summary of the method: as §1
[9] = biological target: Histone deacetylase 1 (Homo sapiens, UniProt Q13547); assay: Inhibition of recombinant human His tagged HDAC1 expressed in baculovirus infected insect cells assessed as decrease in deacetylation of FLUOR DE LYS Green substrate preincubated for 10 mins followed by substrate addition and measured after 30 mins by fluorescence based assay
[10] = tested on: A549; assay: Cell cycle arrest in human A549 cells assessed as accumulation of cells at G2/M phase at 1 uM after 48 hrs by propidium iodide staining-based flow cytometry (reference value: 13.62%); assay type: functional
[11] = tested on: NIH3T3; assay: Cytotoxicity against mouse NIH/3T3 cells assessed as reduction in cell viability after 72 hrs by CCK-8 assay; assay type: cell-based; settings: NIH3T3, 72 h
[12] = Volume of distribution at steady state n ICR mouse at 4 mg/kg, iv after 0.08 to 24 hrs by LC-MS/MS analysis; assay type: ADME, organism-based; settings: in vivo, read-out: Vdss
Summary of the method: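 Male ICR mice (29.7~37.4 g), single iv dose 4 mg/kg in DMSO:40% SBE-β-CD 20:80 (v/v). Retro-orbital blood at 0.08–24 h into EDTA-K2 tubes; plasma protein-precipitated with acetonitrile containing internal standards, analysed by LC-MS/MS; n=3 per time point; noncompartmental analysis.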

[13] = biological target: Histone deacetylase; assay: Inhibition of HDAC in human HeLa cell nuclear extract assessed as decrease in deacetylation of FLUOR DE LYS Green substrate preincubated for 10 mins followed by substrate addition and measured after 30 mins by fluorescence based assay; assay type: cell-free
[14] = tested on: A549; assay: Induction of apoptosis in human A549 cells assessed as early apoptotic cells at 2 uM after 48 hrs by Annexin V-FITC/propidium iodide staining based flow cytometry (reference value: 1.19%); assay type: functional; summary of the method: as §1
[15] = tested on: HCT-116; assay: Antiproliferative activity against human HCT116 cells assessed as growth inhibition at 2 uM after 72 hrs by CCK-8 assay relative to control; assay type: functional; settings: HCT-116, 72 h, read-out: GI
[16] = tested on: A549; assay: Induction of apoptosis in human A549 cells after 48 hrs by Annexin V-FITC/propidium iodide staining based flow cytometry; assay type: functional, cell-based; summary of the method: as §1

Histone deacetylase 3/NCoR1, sequence (O15379 whole entry): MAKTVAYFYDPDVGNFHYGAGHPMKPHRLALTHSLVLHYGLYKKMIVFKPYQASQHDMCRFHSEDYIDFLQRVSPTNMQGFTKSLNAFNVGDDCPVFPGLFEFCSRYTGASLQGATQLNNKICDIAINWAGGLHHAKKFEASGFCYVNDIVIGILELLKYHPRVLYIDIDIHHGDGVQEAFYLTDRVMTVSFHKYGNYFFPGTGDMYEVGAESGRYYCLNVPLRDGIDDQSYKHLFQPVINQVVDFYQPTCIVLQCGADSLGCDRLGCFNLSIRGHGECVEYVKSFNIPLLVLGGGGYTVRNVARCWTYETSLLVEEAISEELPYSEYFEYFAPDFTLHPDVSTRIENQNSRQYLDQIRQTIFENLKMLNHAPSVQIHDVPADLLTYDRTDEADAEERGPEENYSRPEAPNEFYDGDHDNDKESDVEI
Histone deacetylase 3/NCoR1, sequence (O75376 whole entry, further chain): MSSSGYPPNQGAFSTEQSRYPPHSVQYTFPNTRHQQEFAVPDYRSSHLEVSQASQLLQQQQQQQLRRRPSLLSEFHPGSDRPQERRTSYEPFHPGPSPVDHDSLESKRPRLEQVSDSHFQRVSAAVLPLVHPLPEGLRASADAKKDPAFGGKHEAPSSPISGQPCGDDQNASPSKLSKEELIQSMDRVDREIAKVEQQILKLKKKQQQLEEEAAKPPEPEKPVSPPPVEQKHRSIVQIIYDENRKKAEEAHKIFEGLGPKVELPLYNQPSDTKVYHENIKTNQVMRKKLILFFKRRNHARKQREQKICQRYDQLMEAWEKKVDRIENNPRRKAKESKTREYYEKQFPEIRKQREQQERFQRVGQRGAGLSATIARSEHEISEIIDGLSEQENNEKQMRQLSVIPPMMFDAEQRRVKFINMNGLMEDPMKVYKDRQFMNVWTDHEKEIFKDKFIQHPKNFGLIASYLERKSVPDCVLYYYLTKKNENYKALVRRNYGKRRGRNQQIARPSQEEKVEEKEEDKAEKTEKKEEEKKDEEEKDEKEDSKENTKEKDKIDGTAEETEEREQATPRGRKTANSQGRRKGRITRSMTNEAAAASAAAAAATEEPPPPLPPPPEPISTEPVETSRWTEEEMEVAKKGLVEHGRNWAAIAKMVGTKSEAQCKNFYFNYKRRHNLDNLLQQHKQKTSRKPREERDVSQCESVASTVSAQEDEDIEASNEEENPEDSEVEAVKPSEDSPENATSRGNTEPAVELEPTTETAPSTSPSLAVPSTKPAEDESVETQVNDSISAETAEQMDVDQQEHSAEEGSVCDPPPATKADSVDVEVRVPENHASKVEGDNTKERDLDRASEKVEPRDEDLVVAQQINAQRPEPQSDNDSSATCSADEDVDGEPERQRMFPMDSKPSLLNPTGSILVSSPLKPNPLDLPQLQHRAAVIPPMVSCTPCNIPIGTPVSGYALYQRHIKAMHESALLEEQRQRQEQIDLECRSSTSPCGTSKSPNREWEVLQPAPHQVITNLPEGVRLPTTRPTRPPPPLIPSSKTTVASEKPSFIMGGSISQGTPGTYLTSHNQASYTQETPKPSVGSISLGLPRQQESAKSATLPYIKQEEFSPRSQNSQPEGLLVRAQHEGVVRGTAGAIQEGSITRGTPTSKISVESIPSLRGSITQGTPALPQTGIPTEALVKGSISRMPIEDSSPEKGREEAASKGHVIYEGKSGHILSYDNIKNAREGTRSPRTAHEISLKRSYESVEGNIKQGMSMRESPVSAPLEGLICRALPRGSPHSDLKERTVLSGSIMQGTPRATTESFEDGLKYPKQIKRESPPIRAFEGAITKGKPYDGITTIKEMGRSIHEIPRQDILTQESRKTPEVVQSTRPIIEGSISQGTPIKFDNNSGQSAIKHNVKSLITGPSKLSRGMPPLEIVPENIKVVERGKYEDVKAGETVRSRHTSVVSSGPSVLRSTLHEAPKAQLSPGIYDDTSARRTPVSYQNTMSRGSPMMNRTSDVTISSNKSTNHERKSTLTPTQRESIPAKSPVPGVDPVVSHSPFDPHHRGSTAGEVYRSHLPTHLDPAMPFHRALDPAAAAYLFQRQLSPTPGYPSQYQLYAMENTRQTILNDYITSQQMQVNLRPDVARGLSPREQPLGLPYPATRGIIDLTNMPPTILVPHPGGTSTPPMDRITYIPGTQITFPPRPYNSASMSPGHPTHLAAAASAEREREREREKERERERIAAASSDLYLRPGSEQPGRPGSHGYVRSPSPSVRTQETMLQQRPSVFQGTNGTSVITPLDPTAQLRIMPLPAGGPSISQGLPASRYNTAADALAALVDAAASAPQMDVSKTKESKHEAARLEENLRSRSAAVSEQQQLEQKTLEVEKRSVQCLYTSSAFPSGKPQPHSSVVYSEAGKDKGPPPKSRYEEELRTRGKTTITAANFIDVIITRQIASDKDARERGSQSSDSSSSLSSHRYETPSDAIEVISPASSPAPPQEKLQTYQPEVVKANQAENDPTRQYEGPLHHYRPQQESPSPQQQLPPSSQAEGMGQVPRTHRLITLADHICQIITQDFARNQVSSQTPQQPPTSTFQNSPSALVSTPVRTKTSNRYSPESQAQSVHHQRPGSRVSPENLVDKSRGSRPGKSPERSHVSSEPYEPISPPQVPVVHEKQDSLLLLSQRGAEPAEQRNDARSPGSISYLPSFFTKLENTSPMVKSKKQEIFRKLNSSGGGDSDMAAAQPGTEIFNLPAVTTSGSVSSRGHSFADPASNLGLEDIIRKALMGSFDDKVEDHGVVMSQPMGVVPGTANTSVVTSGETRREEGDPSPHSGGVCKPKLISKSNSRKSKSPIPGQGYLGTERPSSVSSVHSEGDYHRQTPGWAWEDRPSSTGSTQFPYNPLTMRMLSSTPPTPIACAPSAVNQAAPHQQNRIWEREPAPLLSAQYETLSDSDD
Histone deacetylase 1, sequence (Q13547 whole entry): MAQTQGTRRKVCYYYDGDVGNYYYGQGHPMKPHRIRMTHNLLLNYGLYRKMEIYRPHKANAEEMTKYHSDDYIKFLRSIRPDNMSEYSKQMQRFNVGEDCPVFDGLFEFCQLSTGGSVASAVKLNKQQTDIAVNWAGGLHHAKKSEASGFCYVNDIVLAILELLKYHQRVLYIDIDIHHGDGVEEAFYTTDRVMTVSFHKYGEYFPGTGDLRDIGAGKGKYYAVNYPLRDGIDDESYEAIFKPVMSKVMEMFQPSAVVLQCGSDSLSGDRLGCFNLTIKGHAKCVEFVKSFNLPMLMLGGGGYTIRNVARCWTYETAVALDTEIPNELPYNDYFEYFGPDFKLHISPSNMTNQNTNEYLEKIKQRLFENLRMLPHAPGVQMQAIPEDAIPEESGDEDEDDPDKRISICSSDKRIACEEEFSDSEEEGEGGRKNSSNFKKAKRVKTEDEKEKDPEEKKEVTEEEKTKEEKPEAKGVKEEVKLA
Histone deacetylase 2, sequence (Q92769 whole entry): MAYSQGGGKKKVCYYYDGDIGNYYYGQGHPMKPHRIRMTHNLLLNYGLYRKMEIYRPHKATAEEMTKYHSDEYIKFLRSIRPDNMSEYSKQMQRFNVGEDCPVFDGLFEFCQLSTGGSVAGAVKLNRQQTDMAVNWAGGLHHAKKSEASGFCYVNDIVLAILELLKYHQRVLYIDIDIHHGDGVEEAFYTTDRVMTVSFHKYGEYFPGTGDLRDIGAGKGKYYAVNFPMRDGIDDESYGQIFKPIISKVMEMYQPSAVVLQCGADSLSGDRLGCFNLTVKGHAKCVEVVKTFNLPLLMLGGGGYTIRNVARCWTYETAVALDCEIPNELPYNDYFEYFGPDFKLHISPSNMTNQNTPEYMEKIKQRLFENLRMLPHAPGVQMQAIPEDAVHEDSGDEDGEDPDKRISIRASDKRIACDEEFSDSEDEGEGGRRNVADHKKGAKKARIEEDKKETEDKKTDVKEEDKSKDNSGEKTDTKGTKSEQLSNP

## COc1ccc(SCc2ccc(C(=O)Nc3ccccc3N)cc2)cc1
[1]
  viability at 2 µM: 47.5%
[2]
  IC50: 136 nM
[3]
  Activity: Non-Toxic
[4]
  Activity: 1.5%
[5]
  inhibition of growth at 8 µM: 90.1%
[6]
  IC50: 205 nM
[7]
  IC50: > 32000 nM
[8]
  Activity: 10.8%
[9]
  IC50: 16 nM
[10]
  Activity: 38.3%
[11]
  IC50: 4040 nM
[12]
  Vd: 1.74 L/kg
[13]
  IC50: > 32000 nM
[14]
  Activity: 5.65%
[15]
  inhibition of growth at 2 µM: 73.3%
[16]
  Activity: Dose-dependent effect

## CCc1ccc(SCc2ccc(C(=O)Nc3ccccc3N)cc2)cc1
[1]
  viability at 2 µM: 63.5%
[2]
  IC50: 215 nM
[3]
  Activity: Non-Toxic
[4]
  Activity: 8.44%
[5]
  inhibition of growth at 8 µM: 79.1%
[6]
  IC50: 144 nM
[7]
  IC50: > 32000 nM
[8]
  Activity: 14.6%
[9]
  IC50: 71 nM
[10]
  Activity: 59.87%
[11]
  IC50: 3660 nM
[12]
  Vd: 3.46 L/kg
[13]
  IC50: > 32000 nM
[14]
  Activity: 6.55%
[15]
  inhibition of growth at 2 µM: 40.7%
[16]
  Activity: Dose-dependent effect
